ChEMBL document CHEMBL4145633, “Linfuranones B and C, Furanone-Containing Polyketides from a Plant-Associated Sphaerimonospora mesophila” (2018)
Calls of active or inactive are those of the source. No cut-off for these calls is given here.

Columns and labels:
[1] = Induction of preadipocyte differentiation into matured adipocyte in mouse ST-13 cells at 20 uM incubated for 2 to 8 days followed by compound wash out measured on day 12 by oil red O staining based phase contrast microscopy relative to control; assay type: functional
Method in brief: (§1)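 Mouse ST-13 preadipocytes were seeded on day 1 at 1 × 10^4 cells/mL in DME/F-12 with 10% FBS and penicillin/streptomycin, at 37 °C under 5% CO2. Medium containing compound, or 20 nM rosiglitazone as positive control, was renewed on days 2, 5 and 8. On day 12 cells were formalin-fixed, rinsed in 60% 2-propanol, stained with 0.24% Oil Red O and imaged by phase-contrast microscopy at 100×.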

[2] = Induction of preadipocyte differentiation into matured adipocyte in mouse ST-13 cells at 40 uM incubated for 2 to 8 days followed by compound wash out measured on day 12 by oil red O staining based phase contrast microscopy relative to control; assay type: functional; method in brief: as §1
Candida albicans = assay: […] activity against Candida albicans at 25 ug/ml; assay type: functional, organism-based
Escherichia coli = assay: Antibacterial activity against Escherichia coli at 25 ug/ml; assay type: functional, organism-based
Micrococcus luteus = assay: Antibacterial activity against Micrococcus luteus at 25 ug/ml; assay type: functional, organism-based

Compound	Activity [1] [%]	Activity [2] [%]	Activity (Candida albicans)	Activity (Escherichia coli)	Activity (Micrococcus luteus)
CCCCC(=O)O[C@H](C)/C=C(\C)[C@H](O)[C@H](C)/C=C/C=C/CC[C@@H](O)CC1=C(C)C(=O)C(C)(O)O1 (stereo partly specified)	22	33	inactive	inactive	inactive
CC1=C(C[C@H](O)CC/C=C/C=C/[C@@H](C)[C@@H](O)/C(C)=C/[C@@H](C)O)OC(C)(O)C1=O (stereo partly specified)	9	–	–	–	–
CCCCC(=O)[C@H](C)/C=C(\C)[C@H](O)[C@H](C)/C=C/C=C/CC[C@@H](O)CC1=C(C)C(=O)C(C)(O)O1 (stereo partly specified)	45	73	inactive	inactive	inactive
